3 compounds from ChEMBL document CHEMBL1126625, “7-Azetidinylquinolones as antibacterial agents. Synthesis and structure-activity relationships” (J Med Chem, 1993) can be followed below.

For data set [1], the system named is Staphylococcus aureus. Nature of the data set: Efficacy on systemic infections after oral administration in mice was determined against […] HS-93. In kind it is functional. The method in brief:
(§1)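 Mouse protection test using 4 groups of 10 mice. Mice were infected intraperitoneally with a bacterial suspension slightly above LD100. A single oral dose was given immediately after infection, with four doses, one per group, chosen from in vitro activity. Survival was scored after one week, and ED50 (total mg/kg protecting 50% of mice) was interpolated from group survival rates.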

In data set [2] the test system is Escherichia coli. Nature of the data set: Efficacy on systemic infections after oral administration in mice was determined against Escherichia coli HM-42. In kind it is functional. The method in brief:
as §1

The test system of a further data set is Enterobacter cloacae. Nature of the data set: Minimum inhibitory concentration (MIC)preventing growth of Enterobacter cloacae. In kind it is functional.
A further data set deals with Klebsiella pneumoniae. Nature of the data set: Minimum inhibitory concentration (MIC)preventing growth of Klebsiella pneumoniae. The format is functional.
The test system of data set [3] is Staphylococcus epidermidis. Nature of the data set: Minimum inhibitory concentration (MIC) preventing growth of Staphylococcus epidermidis. In kind it is functional.
A further data set concerns Morganella morganii. Nature of the data set: Minimum inhibitory concentration (MIC) preventing growth of Morganella morganii. In kind it is functional.
The next data set deals with Bacillus cereus. Nature of the data set: Minimum inhibitory concentration (MIC) preventing growth of Bacillus cereus. The format is functional.
In the next data set the test system is Enterococcus faecalis. Nature of the data set: Minimum inhibitory concentration (MIC) preventing growth of Streptococcus faecalis ATCC 10541. The format is functional.
In data set [4] the test system is Escherichia coli. Nature of the data set: Minimum inhibitory concentration (MIC)preventing growth of Escherichia coli. In kind it is functional.
In another data set the test system is Mus musculus. Nature of the data set: Blood level after oral administration in mice (50 mg/kg) was determined by bioassay procedure and represent total activity present in the serum. The format is ADME, organism-based. As to conditions: in vivo. The method in brief: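 Single oral dose of 50 mg/kg to mice. Blood taken from groups of six mice at 0.5, 1, 2 and 4 h after dosing. Serum levels measured by disk agar diffusion bioassay with Bacillus subtilis ATCC 6633 on Seed Agar, plates incubated 18 h at 37 °C, giving total activity in serum. AUC 0-4 h expressed as μg/mL […].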

The test system of the next data set is Bacillus subtilis. Nature of the data set: Minimum inhibitory concentration (MIC) preventing growth of Bacillus subtilis. The format is functional.
In another data set the test system is Proteus vulgaris. Nature of the data set: Minimum inhibitory concentration (MIC) preventing growth of Proteus vulgaris. In kind it is functional.
Data set [5] has as its system Pseudomonas aeruginosa. Nature of the data set: Minimum inhibitory concentration (MIC)preventing growth of Pseudomonas aeruginosa. The format is functional.
Data set [6] has as its system Pseudomonas aeruginosa. Nature of the data set: Efficacy on systemic infections after oral administration in mice was determined against Pseudomonas aeruginosa HS-116. In kind it is functional. The method in brief:
as §1

Data set [7] concerns Staphylococcus aureus. Nature of the data set: Minimum inhibitory concentration (MIC) preventing growth of […]. The format is functional.
The test system of data set [8] is Staphylococcus epidermidis. Nature of the data set: pIn vitro minimum inhibitory concentration (MIC) that prevented growth of Staphylococcus epidermidis ATCC 155-1 (Se) after incubation at 37 degree C for 18 h. The format is functional.

≈ marks a conversion by molar mass, not a printed value.

In the case of `CC1(N)CN(c2nc3c(cc2F)c(=O)c(C(=O)O)cn3-c2ccc(F)cc2F)C1`, the ED50 (as a rule, the dose that gives a 50% effect, or the effect in half of the subjects) in the data set with Staphylococcus aureus [1] is 6.7 mg/kg; with Escherichia coli [2], 3.1 mg/kg; with Pseudomonas aeruginosa [6], 108 mg/kg. For the same compound, the MIC (commonly the least concentration at which growth counts as inhibited) in the data set on Enterobacter cloacae turned out to be 0.12 µg/mL (≈ 0.297 µM); in the data set on Klebsiella pneumoniae, 0.06 µg/mL (≈ 0.148 µM); in [3] it was 0.12 µg/mL (≈ 0.297 µM); against Morganella morganii it was 0.25 µg/mL (≈ 0.618 µM); with Bacillus cereus, 0.12 µg/mL (≈ 0.297 µM); in the data set on Enterococcus faecalis, 0.5 µg/mL (≈ 1.24 µM). Moreover, the MIC in the data set with Escherichia coli [4] is 0.12 µg/mL (≈ 0.297 µM); with Bacillus subtilis it was 0.06 µg/mL (≈ 0.148 µM); in the data set on Proteus vulgaris, 0.5 µg/mL (≈ 1.24 µM); in the data set on Pseudomonas aeruginosa [5], 1 µg/mL (≈ 2.47 µM); in the data set with Staphylococcus aureus [7], 0.12 µg/mL (≈ 0.297 µM). Besides, the area under the curve (AUC) (as a rule, the area under the concentration-time curve, a measure of exposure) in the data set with Mus musculus came to 46400 ng·h/mL.

For `CC1COc2c(N3CC(C)(N)C3)c(F)cc3c(=O)c(C(=O)O)cn1c23` (stereo unspecified), the MIC against Enterobacter cloacae worked out at 0.12 µg/mL (≈ 0.345 µM); in the data set with Klebsiella pneumoniae, 0.015 µg/mL (≈ 0.0432 µM); in [8] it was 0.25 µg/mL (≈ 0.72 µM); in the data set on Morganella morganii it was 0.25 µg/mL (≈ 0.72 µM); against Bacillus cereus, 0.5 µg/mL (≈ 1.44 µM); with Enterococcus faecalis it was 0.5 µg/mL (≈ 1.44 µM). Besides, the MIC against Escherichia coli [4] stood at 0.12 µg/mL (≈ 0.345 µM); in the data set on Bacillus subtilis, 0.12 µg/mL (≈ 0.345 µM); with Proteus vulgaris, 1 µg/mL (≈ 2.88 µM); with Pseudomonas aeruginosa [5] it was 2 µg/mL (≈ 5.76 µM); with Staphylococcus aureus [7], 0.5 µg/mL (≈ 1.44 µM).

On to `CC1(N)CN(c2nc3c(cc2F)c(=O)c(C(=O)O)cn3C2CC2)C1`, for which the ED50 was 10.7 mg/kg in the data set on Staphylococcus aureus [1], 2.8 mg/kg in the data set with Escherichia coli [2] and 52 mg/kg in the data set with Pseudomonas aeruginosa [6]. In addition, the MIC against Enterobacter cloacae stood at 0.03 µg/mL (≈ 0.0903 µM); in the data set on Klebsiella pneumoniae it was 0.03 µg/mL (≈ 0.0903 µM); in [3], 0.12 µg/mL (≈ 0.361 µM); in the data set with Morganella morganii it was 0.06 µg/mL (≈ 0.181 µM); against Bacillus cereus, 0.12 µg/mL (≈ 0.361 µM); against Enterococcus faecalis, 0.25 µg/mL (≈ 0.752 µM). The MIC stood at 0.03 µg/mL (≈ 0.0903 µM) in the data set on Escherichia coli [4]; 0.03 µg/mL (≈ 0.0903 µM) against Bacillus subtilis; 0.12 µg/mL (≈ 0.361 µM) against Proteus vulgaris; 0.5 µg/mL (≈ 1.5 µM) against Pseudomonas aeruginosa [5]; 0.25 µg/mL (≈ 0.752 µM) in the data set on Staphylococcus aureus [7]. Besides, in the data set with Mus musculus, the AUC was 31700 ng·h/mL.
